# Experimental data taken from ChEMBL document CHEMBL1143148, “Influence of heterocyclic and oxime-containing farnesol analogs on quorum sensing and pathogenicity in Candida albicans” (Bioorg Med Chem, 2008).
# The source made the active and inactive calls. No cut-off for these calls is given here.
# Key:
# Candida albicans [1] = assay: Effect on quorum sensing in Candida albicans assessed as inhibition of germ tube formation; format: functional, organism-based
# In short: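 Undifferentiated C. albicans cells inoculated to a final 1–2 × 10⁷ cells/ml in 2.5 mM N-acetyl glucosamine buffered to pH 7. Incubated 4 h at 37 °C with shaking at 200 rpm. Percentage of cells forming germ tubes then scored and inhibition relative to untreated cells taken. Triplicate readings.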
# Candida albicans [2] = assay: Effect on rate of cell growth in Candida albicans at > 100 uM; format: functional, organism-based
# Mus musculus = assay: Toxicity against ip dosed mouse after 14 days; format: organism-based; settings: in vivo, 336 h
# Candida albicans [3] = assay: Enhancement of pathogen virulence in Candida albicans A72 infected mouse model of disseminated candidiasis assessed as mortality at 20 mM, ip after 60 hrs of infection relative to control; format: functional, organism-based
# In short: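 Mice inoculated by tail vein with C. albicans A72 at 5 · 10⁶ or 2 · 10⁶ cells, 45 mice per inoculum, split into 3 groups of 15. Each group received IP 1 ml of either 0.5% Tween 80 in saline (control) or a 20 mM analog solution in 0.5% Tween 80 in sterile nonpyrogenic saline. Mortality was followed over time.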
# Candida albicans [4] = assay: Protection against Candida albicans A72 infected mouse model of disseminated candidiasis assessed as mortality at 20 mM, ip; format: functional, organism-based
# In short: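 Mice inoculated by tail vein with C. albicans A72 at 5 × 10⁶ or 2 × 10⁶ cells, 15 per group. Each got 1 ml IP of a 20 mM analog solution in 0.5% Tween 80 in saline, or a vehicle control injection. Mortality followed over time.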
Structure (SMILES),IC50 (Candida albicans [1]) [µM],Activity (Candida albicans [2]),Activity (Mus musculus),Activity (Candida albicans [3]),Activity (Candida albicans [4])
CC(C)=CCC/C(C)=C/CC/C(C)=C/CO [FARNESOL],1,inactive,Non-toxic,–,–
CO/N=C/C=C(\C)CC/C=C(\C)CCC=C(C)C,≥ 100,inactive,–,–,–
C(=C\c1nn[nH]n1)/c1ccccc1,10,inactive,–,–,–
CCCCCCCCCc1nnn[nH]1,3,inactive,Non-toxic,–,–
CC(C)=CCC/C(C)=C/CCc1nnn[nH]1,7,inactive,Non-toxic,Active,inactive
CC(C)=CCC/C(C)=C/CC/C(C)=C/C=N/O,5,inactive,Toxic,–,–
CC(C)=C/C=C/C(C)=C/C=C/C(C)=C/C=N/O,10,inactive,–,–,–

# Continued, in another order:
IC50 (Candida albicans [1]) [µM],Structure (SMILES),Activity (Candida albicans [2]),Activity (Mus musculus),Activity (Candida albicans [3]),Activity (Candida albicans [4])
> 50,CC(C)=CCC/C(C)=C/CSc1nn[nH]n1,–,–,–,–
> 50,CC(C)=CCC/C(C)=C/Cc1nnn[nH]1,inactive,–,–,–
1,CC(C)=CCC/C(C)=C/CSc1nc[nH]n1,–,Non-toxic,–,inactive
3,CC(C)=CCC/C(C)=C/CSc1c[nH]nn1,–,–,–,–
> 50,CC(C)=CCC/C(C)=C/CSc1ncc[nH]1,–,–,–,–
1,CC(C)=CCC/C(C)=C/CCc1c[nH]nn1,–,–,–,–
